We go through 28 compounds from ChEMBL document CHEMBL1149196 (J Med Chem, 2004).

Broadly, the Ki is the dissociation constant of the complex between target and ligand, obtained from inhibition or displacement. Read a high Ki as weaker binding.

Test [1] concerns the target T1, Sodium-dependent serotonin transporter (Rattus norvegicus, UniProt P31652). The experiment in a line: (§1) Ability to inhibit high affinity uptake of [3H]-5-HT at Serotonin transporter (SERT) using rat midbrain. The class given is tissue-based. An outline of the steps:
(§2)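 Rat synaptosomal (P2) uptake: striatum for DAT, midbrain for SERT, parietal/occipital cortex for NET, in modified KRH pH 7.4 with nialamide. Drug preincubated 30 min at 4 °C, then 15 min at 37 °C. [3H]amine final ~5 nM (DA, 5-HT) or 9 nM (NE), 5 min uptake, stopped with cold Na-free buffer and filtered. Background from 0 °C tubes. IC50 converted to Ki by Cheng–Prusoff. Mean ± SE, ≥3 experiments.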
Target sequence in this assay (P31652 whole entry): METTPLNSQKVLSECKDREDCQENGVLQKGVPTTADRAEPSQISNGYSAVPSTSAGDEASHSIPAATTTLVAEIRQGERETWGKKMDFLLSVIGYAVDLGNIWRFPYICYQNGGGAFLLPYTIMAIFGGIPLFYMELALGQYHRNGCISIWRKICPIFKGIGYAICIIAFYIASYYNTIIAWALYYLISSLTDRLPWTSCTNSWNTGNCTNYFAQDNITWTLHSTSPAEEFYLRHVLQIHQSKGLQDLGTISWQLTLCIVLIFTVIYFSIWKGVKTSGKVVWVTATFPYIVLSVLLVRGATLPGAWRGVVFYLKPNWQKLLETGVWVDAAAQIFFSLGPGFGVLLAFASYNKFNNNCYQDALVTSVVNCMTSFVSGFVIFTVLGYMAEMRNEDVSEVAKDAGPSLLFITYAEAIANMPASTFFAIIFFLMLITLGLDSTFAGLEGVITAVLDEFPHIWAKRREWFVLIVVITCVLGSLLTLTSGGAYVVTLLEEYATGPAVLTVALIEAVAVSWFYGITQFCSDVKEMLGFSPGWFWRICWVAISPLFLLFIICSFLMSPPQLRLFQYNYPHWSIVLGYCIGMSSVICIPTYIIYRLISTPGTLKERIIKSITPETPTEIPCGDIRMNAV

Test [2] has as its target Sodium-dependent dopamine transporter (Rattus norvegicus, UniProt P23977). Briefly: Ability to inhibit high affinity uptake of [3H]DA at Dopamine transporter (DAT) using rat brain striatum. In kind it is tissue-based. In short, it runs like this:
as §2

For test [3], the target named is Monoamine transporters; serotonin & dopamine (Rattus norvegicus) (UniProt P31652+P23977). Briefly: Ratio of affinity for serotonin transporter to that of dopamine transporter. In kind it is protein assay. In short, it runs like this: (§3)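 Ratios of Ki values from rat synaptosomal [3H]amine uptake inhibition at SERT (midbrain), DAT (striatum) and NET (parietal/occipital cortex). Ki came from IC50 via Cheng–Prusoff.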
Chain of Monoamine transporters; serotonin & dopamine (Rattus norvegicus) (P23977 whole entry, looked up): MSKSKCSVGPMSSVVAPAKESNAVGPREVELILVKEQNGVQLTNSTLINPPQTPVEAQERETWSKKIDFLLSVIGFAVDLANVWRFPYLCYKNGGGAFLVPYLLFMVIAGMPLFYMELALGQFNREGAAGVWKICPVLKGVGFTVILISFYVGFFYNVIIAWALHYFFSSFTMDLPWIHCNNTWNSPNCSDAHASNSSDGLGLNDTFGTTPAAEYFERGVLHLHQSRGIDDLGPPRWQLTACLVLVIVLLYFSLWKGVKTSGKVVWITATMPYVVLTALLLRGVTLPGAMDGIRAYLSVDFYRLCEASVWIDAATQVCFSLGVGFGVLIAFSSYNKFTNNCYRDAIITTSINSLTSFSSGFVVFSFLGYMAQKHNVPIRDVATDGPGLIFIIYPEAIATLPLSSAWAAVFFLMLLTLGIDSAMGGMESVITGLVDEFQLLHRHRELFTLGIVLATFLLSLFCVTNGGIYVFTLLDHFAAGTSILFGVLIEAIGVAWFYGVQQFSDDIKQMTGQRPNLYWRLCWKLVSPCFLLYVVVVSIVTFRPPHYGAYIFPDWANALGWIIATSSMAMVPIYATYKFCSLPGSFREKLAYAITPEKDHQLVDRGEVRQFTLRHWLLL
Chain of Monoamine transporters; serotonin & dopamine (Rattus norvegicus) (P31652 whole entry, looked up): as the sequence (P31652 whole entry) above

The target in test [4] is Norepinephrine transporter (Rattus norvegicus, UniProt Q9WTR4). The experiment in a line: Ability to inhibit high affinity uptake of [3H]NE at Norepinephrine transporter (NET) using rat brain parietal/occipital cortex. In kind it is tissue-based. An outline of the steps:
as §2

Test [5] has as its target Monoamine transporters; Norepinephrine & serotonin (Rattus norvegicus) (UniProt P31652+Q9WTR4). The experiment in a line: Ratio of affinity for Norepinephrine transporter to that of Serotonin transporter. The class given is protein assay. In short, it runs like this:
as §3

The target in test [6] is T1, Sodium-dependent serotonin transporter. The description is as §1. The class given is tissue-based. An outline of the steps: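 Rat midbrain P2 synaptosomes in ice-cold modified KRH buffer (pH 7.4, with 0.01 mM nialamide). Drug preincubated 30 min at 4 °C, then 15 min at 37 °C. Uptake started with ~5 nM [3H]5-HT (final) and run 5 min. Stopped with cold sodium-free glucosamine buffer and GF/C filtration. IC50 by LIGAND, converted to Ki by Cheng–Prusoff. Mean ± SE of ≥3 experiments.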
Target sequence in this assay (P31652 whole entry, looked up): as the sequence (P31652 whole entry) above
The source holds these as a separate data set.

Chain of Sodium-dependent dopamine transporter (P23977 whole entry): as the sequence (P23977 whole entry, looked up) above
Chain of Norepinephrine transporter (Q9WTR4 whole entry): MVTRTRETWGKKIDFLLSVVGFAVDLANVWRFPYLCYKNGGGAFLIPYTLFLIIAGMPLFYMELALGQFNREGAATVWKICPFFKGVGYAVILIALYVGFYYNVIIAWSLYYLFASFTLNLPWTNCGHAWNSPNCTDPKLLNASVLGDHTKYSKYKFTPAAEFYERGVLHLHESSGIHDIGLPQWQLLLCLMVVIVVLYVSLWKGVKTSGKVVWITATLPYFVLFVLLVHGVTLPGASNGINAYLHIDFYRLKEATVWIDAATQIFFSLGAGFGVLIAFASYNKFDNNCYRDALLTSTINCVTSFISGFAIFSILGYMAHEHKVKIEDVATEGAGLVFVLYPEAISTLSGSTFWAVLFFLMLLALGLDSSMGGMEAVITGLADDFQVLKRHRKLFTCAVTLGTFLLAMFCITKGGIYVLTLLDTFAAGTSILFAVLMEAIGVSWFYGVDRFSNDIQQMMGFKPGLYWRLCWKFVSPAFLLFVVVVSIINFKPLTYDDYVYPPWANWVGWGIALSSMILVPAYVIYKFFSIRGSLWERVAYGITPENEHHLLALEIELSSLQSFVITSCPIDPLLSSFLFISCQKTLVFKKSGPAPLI

Consider `CN1CC[C@H](c2ccc(Cl)cc2)[C@@H](COC(=O)NC23CC4CC(CC(C4)C2)C3)C1`, for which the figures for the Ki in test [1], in test [2] and in test [4] were 37 nM, 56 nM and 56 nM, respectively. Further, the Ratio in test [3] amounted to 0.66; in test [5], 1.5.
In the case of `CN1CC[C@H](c2ccc(Cl)cc2)[C@@H](CC(=O)O)C1`, the results for the inhibition constant (Ki) in test [1], in test [2] and in test [4] were over 10000 nM, 3010 nM and 3810 nM, respectively.
As for `COC(=O)CC[C@H]1CN(C)CC[C@@H]1c1ccc(Cl)cc1`, the Ki in test [1] stood at 255 nM; in test [2], 68 nM; in test [4] it was 31 nM. Besides, the Ratio turned out to be 3.8 in test [3] and 0.12 in test [5].
Turning to `CCOC(=O)C[C@H]1CN(C)CC[C@@H]1c1ccc(Cl)cc1`, the Ki in test [1] was 191 nM; in test [2], 79 nM; in test [4], 101 nM. Moreover, the Ratio was 2.4 in test [3] and 0.53 in test [5].
Turning to `CN1CC[C@H](c2ccc(Cl)cc2)[C@@H](CCC(=O)Nc2ccccc2)C1`, the Ki amounted to 354 nM in test [1], 201 nM in test [2] and 56 nM in test [4]. Also, the Ratio in test [3] turned out to be 1.8; in test [5] it was 0.16.
In turn, `CN1CC[C@H](c2ccc(Cl)cc2)C(C(=O)N2CCCC2)C1` (some centres not stated) returned a Ki in test [4] of 2000 nM.
Consider `CN1CC[C@H](c2ccc(Cl)cc2)C(C(=O)Oc2ccccc2)C1` (some centres not stated), for which the results for the Ki in test [1], in test [2] and in test [4] were 2120 nM, 906 nM and 2180 nM, respectively. Also, the Ratio in test [3] amounted to 2.3; in test [5], 1.
As to `COC(=O)/C=C/[C@H]1CN(C)CC[C@@H]1c1ccc(Cl)cc1`, the figures for the Ki in test [1], in test [2] and in test [4] were 501 nM, 53 nM and 272 nM, respectively. In addition, the Ratio in test [3] worked out at 9.5; in test [5] it was 0.54.
As to `CN1CC[C@H](c2ccc(Cl)cc2)[C@@H](CCCF)C1`, the Ki came out at 5190 nM in test [1], 43 nM in test [2] and 356 nM in test [4]. The values for the Ratio in test [3] and in test [5] were 120 and 0.069, respectively.
`CN1CC[C@H](c2ccc(Cl)cc2)[C@@H](CCC(=O)O)C1`: the Ki in test [1] came to 4540 nM; in test [2] it was 1300 nM; in test [4] it was 425 nM. Moreover, the Ratio in test [3] is 3.5; in test [5], 0.094.
Take `CN1CC[C@H](c2ccc(Cl)cc2)[C@@H](C(=O)OC(C)(C)C)C1`: the figures for the Ki in test [1], in test [2] and in test [4] were 5750 nM, 318 nM and 350 nM, respectively. Further, the Ratio in test [3] is 18; in test [5] it was 0.061.
On to `CN1CC[C@H](c2ccc(Cl)cc2)[C@@H](CCC(=O)NC23CC4CC(CC(C4)C2)C3)C1`, for which the inhibitory constant (Ki) came out at 585 nM in test [1], 446 nM in test [2] and 152 nM in test [4]. For the same compound, the Ratio was 1.3 in test [3] and 0.26 in test [5].
Consider `CN1CC[C@H](c2ccc(Cl)cc2)[C@@H](CC(=O)NCc2ccccc2)C1`, for which the Ki in test [1] is 191 nM; in test [2], 270 nM; in test [4], 107 nM. Besides, the Ratio in test [3] came to 0.71; in test [5], 0.56.
Regarding `CN1CC[C@H](c2ccc(Cl)cc2)[C@@H](C(=O)O)C1`, the Ki came out at 131000 nM in test [1] and 282000 nM in test [6]. Further, the results for the Ratio in test [3] and in test [5] were 0.76 and 2.2, respectively.
Turning to `CC(=O)OC[C@H]1CN(C)CC[C@@H]1c1ccc(Cl)cc1`, the Ki was 901 nM in test [1], 599 nM in test [2] and 235 nM in test [4]. For the same compound, the Ratio in test [3] was found to be 1.5; in test [5], 0.26.
`CCNC(=O)OC[C@H]1CN(C)CC[C@@H]1c1ccc(Cl)cc1`: the Ki turned out to be 854 nM in test [1], 181 nM in test [2] and 100 nM in test [4]. Moreover, the values for the Ratio in test [3] and in test [5] were 4.7 and 0.12, respectively.
Take `CN1CC[C@H](c2ccc(Cl)cc2)[C@@H](COC(=O)c2ccccc2)C1`: the Ki in test [1] was determined as 296 nM; in test [2] it was 273 nM; in test [4], 389 nM. Besides, the Ratio in test [3] was determined as 1.1; in test [5] it was 1.3.
As to `CN1CC[C@H](c2ccc(Cl)cc2)[C@@H](CC(=O)NC23CC4CC(CC(C4)C2)C3)C1`, the Ki amounted to 376 nM in test [1], 706 nM in test [2] and 1080 nM in test [4]. Also, the Ratio in test [3] turned out to be 0.53; in test [5] it was 2.9.
Turning to `CCC[C@H]1CN(C)CC[C@@H]1c1ccc(Cl)cc1`, the values for the Ki in test [1], in test [2] and in test [4] were 228 nM, 20 nM and 6.5 nM, respectively. Moreover, the results for the Ratio in test [3] and in test [5] were 11 and 0.029, respectively.
For `CN1CC[C@H](c2ccc(Cl)cc2)[C@@H](CC(=O)N(C)Cc2ccccc2)C1` the same measures were 66 nM, 165 nM, 32 nM, 0.4 and 0.49.
`CN1CC[C@H](c2ccc(Cl)cc2)[C@@H](CC(=O)N(C)C)C1`: the Ki in test [1] stood at 1990 nM; in test [2], 16 nM; in test [4], 46 nM. The values for the Ratio in test [3] and in test [5] were 125 and 0.023, respectively.
With `CN1CC[C@H](c2ccc(Cl)cc2)[C@@H](CCCO)C1`, the results for the Ki in test [1], in test [2] and in test [4] were 2810 nM, 16 nM and 564 nM, respectively. Moreover, the Ratio in test [3] was found to be 175; in test [5] it was 0.2.
Regarding `CNC(=O)C[C@H]1CN(C)CC[C@@H]1c1ccc(Cl)cc1`, the Ki in test [1] amounted to 2270 nM; in test [4], 251 nM. Further, the Ratio in test [3] was 2.5; in test [5] it was 0.11.
For the compound `CN1CC[C@H](c2ccc(Cl)cc2)C(C(=O)N(C)C)C1` (some centres not stated), the Ki in test [1] amounted to 18900 nM; in test [2], 2140 nM; in test [4], 569 nM. In addition, the Ratio in test [3] came to 8.8; in test [5] it was 0.03.
On to `CN1CC[C@H](c2ccc(Cl)cc2)[C@@H](C(=O)OCCCCCc2ccccc2)C1`, for which the Ki is 1790 nM in test [1], 53 nM in test [2] and 382 nM in test [4]. The Ratio in test [3] was 34; in test [5], 0.21.
For `C=CCOC[C@H]1CN(C)CC[C@@H]1c1ccc(Cl)cc1` the same measures were 231 nM, 60 nM, 20 nM, 3.9 and 0.087.
As for `CN1CC[C@H](c2ccc(Cl)cc2)[C@@H](COC(=O)Nc2ccccc2)C1`, the Ki in test [1] turned out to be 1290 nM; in test [2], 91 nM; in test [4], 33 nM. For the same compound, the values for the Ratio in test [3] and in test [5] were 14 and 0.026, respectively.
For `CN1CC[C@H](c2ccc(Cl)cc2)[C@@H](CC(=O)OCCCc2ccccc2)C1`, in that order: 82 nM, 36 nM, 48 nM, 2.3 and 0.59.
